Source: PubChem BioAssay
A selection: hits, their analogues and other compounds. The true share with any hit is near 2.5%.
Exocytosis inh = LAMP-1 surface exposure blockers, TALL-104 cells – cell-based, flow cytometry, MLPCN library, primary screen; 360,000 compounds, 0.66% hits; AID 651702, 2012; TALL-104 LAMP-1 surface exposure; cells stimulated with thapsigargin and PMA; inhibition, % at 10 µM;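 active = inhibition above about 55%, limit read from the data; inconclusive = no clear call, values can overlap the other calls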
NTR1 ag = agonists of human NTR1, primary screen, imaging, U2OS cells, beta-arrestin-GFP, high content. Neurotensin receptor type 1 (Homo sapiens), P30989. NTR1-U2OS beta-arrestin-GFP spot imaging, agonist mode. 330,000 compounds, 0.17% hits. activation, % at 20 µM;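 active = activation at or above 40% of the spot to cytoplasm intensity ratio, with at least 20 cells analyzed; inconclusive = wells under 20 cells, flagged as cytotoxic or low count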;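 note: 0% = DMSO without peptide and 100% = 100 nM NTR1 peptide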
A1 inh = caspase 3/7 activation in MEF A1-2A-BIM cells, primary screen, A1 inhibitor project, cell-based, luminescence, HTS; caspase activation, % (concentration not given with the values); Caspase-Glo 3/7 luminescence, 3 h; percent of clofoctol response, vehicle zero; 330,000 compounds, 0.066% hits;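 active = over half of replicate activation scores above 10%, or exactly half above 10 with the replicate mean above 10; inconclusive = replicate mean below 10 yet half the replicates above 10; inactive = over half of replicates below 10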
sPLA2-III inh = human group III sPLA2 inhibitors, primary screen, biochemical, QFRET, BODIPY PC-A2 liposome substrate; Group 3 secretory phospholipase A2 (Homo sapiens), Q9NZ20; QFRET BODIPY PC-A2 liposome hydrolysis, fluorescence; inhibition, % at 12.2 µM; 370,000 compounds, 0.56% hits; AID 743126, 2013;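 active = inhibition above mean plus 3 SD of compounds lying within the high and low control bounds, cut at about 19% in these data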;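 note: 0% = median of test compound wells and 100% = no enzyme DMSO wells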
MC4R barr agon = MC4R agonists recruiting beta-arrestin, primary screen, cell-based, luminescence, agonist arm of biased-ligand search; Melanocortin receptor 4 (Homo sapiens), P32245; U2OS MC4R beta-arrestin complementation; percent of melanotan II response, DMSO zero; activation, % at 8.9 µM; 360,000 compounds, 0.98% hits; AID 540308, 2011;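 active = activation above a per-plate cutoff, the mean activation of sample wells on that plate plus 3 SD, cut at about 8% in these data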
Target sequence (P32245 whole entry, looked up): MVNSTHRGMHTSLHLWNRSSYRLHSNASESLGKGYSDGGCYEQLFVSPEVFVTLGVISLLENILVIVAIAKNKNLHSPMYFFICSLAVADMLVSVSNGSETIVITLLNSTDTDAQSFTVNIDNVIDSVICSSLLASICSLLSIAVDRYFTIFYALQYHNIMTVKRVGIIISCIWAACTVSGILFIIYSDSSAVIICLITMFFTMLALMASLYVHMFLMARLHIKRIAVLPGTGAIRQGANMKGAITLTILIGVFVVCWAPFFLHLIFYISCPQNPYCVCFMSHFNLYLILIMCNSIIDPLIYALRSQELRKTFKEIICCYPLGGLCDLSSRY
MC4R antag cAMP = MC4R antagonists of cAMP signaling, primary screen, cell-based, TR-FRET, antagonist arm of biased-ligand search | Melanocortin receptor 4 (Homo sapiens), P32245 | MC4R-expressing cells, MTII-stimulated cAMP, LANCE TR-FRET | inhibition, % at 6.5 µM | 360,000 compounds, 0.48% hits | AID 540295, 2011;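 active = inhibition above its plate's cutoff, the mean of tested wells on that plate plus 3 SD, cut at about 29% in these data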;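 note: 0% = Melanotan II alone and 100% = Melanotan II plus saturating MCL0020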
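Assay system: human MC4R-expressing U2OS cells; reagent: Melanotan II stimulation of cells; dosing: 6.5 µM single dose; timing: compound 30 min, challenge 1 h, detection 1 h; signal: TR-FRET cAMP assay; replicates: one well per compound, no replicates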
MC4R barr ag = MC4R beta-arrestin agonists, retest, confirmation, cell-based, luminescence, U2OS; 2,400 compounds, 31% hits; U2OS MC4R beta-arrestin recruitment; scaled DMSO 0%, Melanotan II 100%; shares compounds with MC4R barr agon; AID 602192, 2012; activation, % at 8.9 µM;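 active = mean activation across replicates above the hit cutoff set in the earlier primary screen, cut at about 8% in these data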
MOR-DOR barr ag = agonists of MOR-DOR heterodimerization, counter-screen for MC4R biased agonist project, cell-based, luminescence | AID 602194, 2012 | shares compounds with MC4R barr agon | 2,400 compounds, 5.8% hits | activation, % at 9.2 µM | U2OS PathHunter beta-arrestin, beta-gal luminescence; percent of deltorphin B response, DMSO zero;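 active = mean activation across replicates exceeds the hit threshold derived in the earlier primary screen, cut at about 18% in these data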;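 note: 100% = deltorphin B at 0.9 µM final and 0% = DMSO alone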
* = called active by the depositor; u = inconclusive; x = no result shown.

SMILES | Exocytosis inh | NTR1 ag | A1 inh | sPLA2-III inh | MC4R barr agon | MC4R antag cAMP | MC4R barr ag | MOR-DOR barr ag
CC(=O)Nc1cc(-c2ccc(N(C)C)cc2)cn2c(-c3ccc(F)cc3)cnc12 | 0 | x | x | 1 | 123* | -8 | 70* | 3
COc1ccc(/C=N/NC(=O)c2ccc(COc3ccccc3Cl)o2)cc1 | 3 | -2 | -2 | -11 | 9.9* | 6 | 6 | 4
O=C(NNC(=S)NC(=O)c1cccc([N+](=O)[O-])c1)c1ccc(O)cc1 | 2 | 3 | 0 | 16 | 2 | 6 | x | x
CCN(CC)C(=O)CSc1nc2cc3c(cc2c(=O)n1CCCC(=O)NCc1ccc(OC)cc1)OCO3 | -2 | 1 | 0 | -1 | -1 | 1 | x | x
COc1cccc(-c2ncn(CCc3ccccc3OC)c2CC(C)C)c1 | x | x | x | -10 | x | x | x | x
Cc1cccc(C(=O)OCC(=O)NCc2cccs2)c1 | -2 | 0 | 0 | 1 | -2 | 5 | x | x
Oc1cccc(C(O)CNCc2ccc(OCc3ccc(Cl)cc3Cl)cc2)c1 (stereo unspecified) | 0 | 5 | 0 | -22 | 14* | 0 | 27* | 15
COc1ccc(F)cc1-c1cc(NC(C)=O)c2ncc(-c3cc(OC)c(OC)c(OC)c3)n2c1 | -7 | x | x | -4 | 11* | -54 | 9.7* | 8
CCOC(=O)[C@]12CCCC=C1N(CCc1ccc(Cl)cc1)C(=O)[C@@H]2CC(=O)NCCC(C)C | x | x | x | -9 | x | x | x | x
COc1ccc(-c2cc(C(=O)Nc3ccccc3SC)no2)cc1 | -1 | -2 | -3 | 2 | 0 | 0 | x | x
Cc1ccsc1/C=N/Nc1nc2ccccc2s1 | -2 | 25 | 0 | 6 | 9.9* | -6 | -1 | 6
COc1ccc2c(c1)C1NC(=S)NC(C)(O2)C1C(=O)Nc1ccc(C)cc1C (stereo unspecified) | -4 | 4 | 2 | 17 | 2 | 7 | x | x
CN1C(=O)/C(=C/c2cc3c(cc2Br)OCO3)NC1=S | -2 | 4 | 0 | 6 | 11* | -13 | 0 | 3
CC(=O)C1=C(C)NC(=S)NC1c1ccccc1 (stereo unspecified) | x | x | x | 6 | x | x | x | x
CCOc1ccccc1CN1CCN(Cc2cn(C)nc2-c2ccccc2)CC1CCO (stereo unspecified) | 1 | -1 | 0 | -11 | -2 | 6 | x | x
Cc1cc(C)nc(N2C(=O)CC(C(=O)O)NC2=NCCc2c[nH]c3ccccc23)n1 (stereo unspecified) | -3 | 0 | 0 | -3 | 0 | -4 | x | x
CCCCOc1ccc(C(=O)Nc2ccc(SC(F)F)cc2)cc1OC | 0 | 0 | -1 | -3 | 9.9* | 8 | 16* | 7
CCN1CCC(O)(/C=C/c2ccc(C(C)C)cc2)C(C(=O)/C=C/c2ccc(C(C)C)cc2)C1 (stereo unspecified) | 15 | x | x | -26 | 12* | 4 | 17* | 14
Cc1ccccc1-c1cc2c(c3c1ccn3C)C1CCC2C1 (stereo unspecified) | 0 | x | x | 14 | x | x | x | x
Cc1ccc(CC2S/C(=N/c3ccccn3)NC2=O)cc1 (stereo unspecified) | 0 | 2 | 0 | -4 | 14* | -4 | 1 | 6
Nc1[nH]c(C(=O)c2ccccc2)c(-c2cccc3ccccc23)c1C(=O)c1cccs1 | x | x | x | 1 | x | x | x | x
COCC(=O)Nc1c(C(=O)Nc2ccccc2OC)oc2ccccc12 | 0 | 5 | 1 | 1 | 22* | 3 | 3 | 5
Cc1cccc(NC(=O)c2oc(=O)c3ccccc3c2-c2ccccc2)c1C | -2 | 3 | -2 | 5 | 11* | 10 | 1 | 3
CCCn1nnc(NC(=O)c2ccc(OC)cc2)n1 | 1 | -2 | 0 | 2 | -4 | 9 | x | x
Cc1ccc(C)c(N2CCN(S(=O)(=O)c3cc4c(cc3Cl)NC(=O)CO4)CC2)c1 | 1 | 6 | 0 | 13 | -1 | -2 | x | x
SMILES | Exocytosis inh | NTR1 ag | A1 inh | sPLA2-III inh | MC4R barr agon | MC4R antag cAMP | MC4R barr ag | MOR-DOR barr ag
COC(=O)N/N=C\c1cc2c(cc1Br)OCO2 | -3 | 2 | 1 | 6 | 3 | 22 | x | x
CCOC(=O)c1nn(-c2ccc(C)cc2)cc1C(=O)c1ccccc1 | -2 | 0 | -5 | -15 | 0 | 3 | x | x
Cc1ccc([N+](=O)[O-])cc1NC(=O)c1ccc(CSc2ccccc2)cc1 | -4 | -1 | -1 | 4 | 14* | 5 | 7 | 4
O=c1[nH]nc(Cc2ccc(-c3cccc(Cl)c3)o2)c2ccccc12 | -2 | 5 | 0 | -6 | 14* | -18 | 7 | 6
COc1ccccc1CNC(=O)c1cn(C)c2ccc(S(=O)(=O)N3CCCCC3)cc2c1=O | x | 2 | u | 0 | x | x | x | x
COC(=O)[C@]12C[C@H](CC(=O)NCCC(C)C)C(=O)N(Cc3ccco3)C1=C[C@H](C(C)C)O[C@@H]2C1CC1 | x | x | x | -7 | x | x | x | x
O=C(CSc1nc(-c2ccco2)cc(C(F)(F)F)n1)Nc1ccc2c(c1)CCC2 | 1 | 4 | 0 | -1 | 3 | -10 | x | x
NC(=O)CC(NC(=O)Cc1ccc(Br)cc1)c1ccc(NC2CCCCCCC2)c([N+](=O)[O-])c1 (stereo unspecified) | -3 | x | x | 8 | 11* | 8 | 6 | 1
COc1ccc(OC)c(NC(=O)c2cc(-c3cc(C)cc(C)c3O)n[nH]2)c1 | 0 | 12 | 0 | 8 | 20* | 9 | 1 | 6
O=C1CN(C(=O)CSc2nc3cc(Cl)ccc3c(=O)n2Cc2ccccc2)c2ccccc2N1 | 2 | 0 | -1 | 10 | -5 | 14 | x | x
COc1ccc(C(=O)Cn2c(C(=O)/C=C/c3ccccc3)nc3ccccc32)cc1 | 6 | 17 | 0 | 2 | 23* | 11 | 9.4* | 4
COc1ccc(Cl)cc1NC(=O)Cc1c(F)cccc1Cl | 2 | 6 | 0 | 2 | 15* | 1 | -3 | 2
